Most compounds without a hit are left out; they make up all but 2.6% or so of the library.
HTR1A agonist – activates the human 5-HT1a serotonin receptor | CHO 5-HT1a Ga15 NFAT-bla reporter, FRET ratio; 0% basal, 100% maximal reference agonist | AID 567 | activation, % at 10 µM | 65,000 compounds, 0.56% hits;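 active = activation above the screen-wide mean activation plus 3 SD, cut at about 19% in these data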;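 note: 0% = DMSO wells and 100% = 5-CT at EC100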
Target sequence (P08908 whole entry, looked up): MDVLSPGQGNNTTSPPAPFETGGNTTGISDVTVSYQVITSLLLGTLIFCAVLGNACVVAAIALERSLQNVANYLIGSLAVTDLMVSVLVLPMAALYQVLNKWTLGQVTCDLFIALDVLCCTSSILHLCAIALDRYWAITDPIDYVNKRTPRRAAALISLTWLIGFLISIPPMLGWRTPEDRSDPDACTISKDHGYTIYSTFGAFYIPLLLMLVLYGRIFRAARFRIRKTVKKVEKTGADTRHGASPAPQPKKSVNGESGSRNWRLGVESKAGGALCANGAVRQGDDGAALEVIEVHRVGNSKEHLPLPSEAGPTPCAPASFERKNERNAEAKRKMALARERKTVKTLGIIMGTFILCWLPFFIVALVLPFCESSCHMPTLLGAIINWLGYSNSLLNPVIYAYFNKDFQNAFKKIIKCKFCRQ
S1P3 ag – activates the human S1P3 receptor | Q99500 | S1P3 NFAT-BLA reporter cells, agonism, FRET ratio; relative to 1 µM S1P, basal subtracted | activation, % at 4.5 µM | 60,000 compounds, 0.1% hits | AID 373;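 active = activation above the screen-wide mean plus 3 SD, cut at about 4.5% in these data, passing the limit was not always enough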
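Material: Human S1P3 NFAT-BLA reporter CHO cells | Incubation: Overnight plating, 4 h compound 37 °C, 2 h substrate RT | Signal: FRET β-lactamase substrate fluorescence, excitation 405 nm, 460/535 nm emission ratio, background-subtracted | Compound: 4.5 µM final, single dose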
HTR1E agonist – 5-HT1E (human) receptor agonism; AID 574; activation, % at 6 µM; CHO 5-HT1E Ga15 NFAT-bla reporter, FRET; 0% DMSO wells, 100% control agonist wells; P28566; 65,000 compounds, 0.69% hits;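 active = activation above a set limit, the screen-wide mean activation plus 3 SD, cut at about 8.5% in these data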;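 note: 100% = positive control agonist at 1 µM giving full maximal response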
5-HT1A blocker – antagonists of human 5-HT1a serotonin receptor. P08908. CHO 5-HT1a Ga15 NFAT-bla reporter, antagonist mode. inhibition, % at 10 µM. 62,000 compounds, 0.68% hits. AID 612;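 active = inhibition above the mean of all tested compounds plus 3 SD, cut at about 43% in these data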;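 note: receptor stimulated by 5-CT agonist at 100 nM near EC80; beta-lactamase reporter measured by ratiometric fluorescence of a cleavable substrate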
HTR1E antagonist – 5-HT1E (human) receptor antagonism; P28566; inhibition, % at 6 µM; CHO 5-HT1E Ga15 NFAT-bla reporter, FRET, antagonist; 65,000 compounds, 0.99% hits;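 active = inhibition above a set limit, the mean inhibition across every tested compound plus 3 SD, cut at about 29% in these data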;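 note: signal is the 460 over 535 nm emission ratio of beta-lactamase substrate; 0% = agonist plus DMSO wells and 100% = wells without agonist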
* = called active by the depositor.

What do the screens show for `Fc1ccc(Cn2nnnc2CN2CCN(C3CCCC3)CC2)cc1`?
HTR1A agonist: -1.5; S1P3 ag: 0.2; HTR1E agonist: -0.6; 5-HT1A blocker: 4.3; HTR1E antagonist: -6.9

What do the screens show for `CN(C)CC(C(=O)c1ccccc1)c1ccccc1` (stereo not given)?
HTR1A agonist: -4.8; S1P3 ag: -0.6; HTR1E agonist: -0.1; 5-HT1A blocker: 76.0*; HTR1E antagonist: 74.3*

What do the screens show for `Cn1cc(C(=O)NCCN2CCN(c3cccc(Cl)c3)CC2)c2c3ccccc3n(C)c2c1=O`?
HTR1A agonist: 2.2; S1P3 ag: -0.3; HTR1E agonist: 1.1; 5-HT1A blocker: -1.9; HTR1E antagonist: 1.6

How did Cn1cc(/C=N/n2cnc3scc(-c4ccc(Cl)cc4)c3c2=O)c2ccccc21 do in these assays?
HTR1A agonist: -4.9; S1P3 ag: -2.2; HTR1E agonist: -0.6; 5-HT1A blocker: 71.1*; HTR1E antagonist: 82.6*

What do the screens show for `COc1ccccc1NC(=O)C1=C(C)NC2=C(C(=O)CCC2)C1c1ccc2c(c1)OCO2` (stereo not given)?
HTR1A agonist: 0.8; S1P3 ag: 0.4; HTR1E agonist: -0.2; 5-HT1A blocker: 4.9; HTR1E antagonist: -2.5

Results for O=C(COc1ccccc1Cl)NCc1ccncc1 ?
HTR1A agonist: -1.8; S1P3 ag: -1.4; HTR1E agonist: 0.3; 5-HT1A blocker: -14.1; HTR1E antagonist: -15.9

What do the screens show for `C/C(N)=C(/C#N)C(=O)CSc1nnnn1-c1ccc(C)cc1C`?
HTR1A agonist: -2.0; S1P3 ag: -1.4; HTR1E agonist: -1.2; 5-HT1A blocker: 3.6; HTR1E antagonist: 24.6

How did CC(C)NCC(O)COc1cccc2[nH]ccc12 (stereo not given) do in these assays?
HTR1A agonist: 1.1; S1P3 ag: -2.3; HTR1E agonist: 8.7*; HTR1E antagonist: -6.9

Results for c1coc(CNC2CCCCCCC2)c1 ?
HTR1A agonist: 42.3*; S1P3 ag: -0.3; HTR1E agonist: -1.2; 5-HT1A blocker: 4.8; HTR1E antagonist: 12.5

What do the screens show for `O=C(CN1CCN(c2ccc(Cl)cc2)CC1)c1ccc2c(c1)OCO2`?
HTR1A agonist: -3.0; S1P3 ag: -1.0; HTR1E agonist: 14.7*; 5-HT1A blocker: 5.4; HTR1E antagonist: 15.4

Results for Cc1cc(=O)oc2cc3c(cc12)OCCN3 ?
HTR1A agonist: 25.4*; S1P3 ag: 2.0; HTR1E agonist: 12.2*; 5-HT1A blocker: -36.1; HTR1E antagonist: -14.9

How did Fc1cccc(Cl)c1CSc1nnc(COc2cccc3cccnc23)o1 do in these assays?
HTR1A agonist: 1.7; HTR1E agonist: 0.1; 5-HT1A blocker: -12.5; HTR1E antagonist: 1.2

What do the screens show for `CCN(CC)CCCN1C(=O)C(=O)/C(=C(/O)c2ccc3c(c2)OCO3)C1c1ccccn1` (stereo not given)?
HTR1A agonist: -0.5; S1P3 ag: -0.6; HTR1E agonist: 0.3; 5-HT1A blocker: 1.9; HTR1E antagonist: 7.2

Results for CCn1c(SC(=O)NC2CCCCC2)nnc1-c1cccs1 ?
HTR1A agonist: -1.2; S1P3 ag: -0.6; HTR1E agonist: -0.2; 5-HT1A blocker: -6.2; HTR1E antagonist: -9.9

What do the screens show for `CCc1c(C)nc2cc(-c3ccc(OC)c(OC)c3)nn2c1N1CCCC1`?
HTR1A agonist: 1.2; HTR1E agonist: 0.2; 5-HT1A blocker: 15.2; HTR1E antagonist: 31.3*

What do the screens show for `CC(C)CC(c1nnnn1Cc1ccccc1)N1CCN(C(=O)c2ccco2)CC1` (stereo not given)?
HTR1A agonist: -2.3; S1P3 ag: 0.3; HTR1E agonist: 0.1; 5-HT1A blocker: -3.2; HTR1E antagonist: -6.4

What do the screens show for `CSCC[C@H](NC(=O)NCc1ccccc1F)C(=O)O`?
HTR1A agonist: -2.0; S1P3 ag: -1.5; HTR1E agonist: -0.7; 5-HT1A blocker: -2.2; HTR1E antagonist: -3.7

Results for CCCc1cc(C(=O)NCC(C)C)no1 ?
HTR1A agonist: 0.6; S1P3 ag: 0.2; HTR1E agonist: 0.5; 5-HT1A blocker: -15.1; HTR1E antagonist: -12.0

How did COCC(=O)Nc1cccc(Br)c1 do in these assays?
HTR1A agonist: 20.2*; S1P3 ag: 1.4; HTR1E agonist: 0.2; 5-HT1A blocker: 1.4; HTR1E antagonist: -8.7

What do the screens show for `Cn1nnnc1Sc1nc(-c2cccnc2)nc2ccccc12`?
HTR1A agonist: -3.5; S1P3 ag: -0.8; HTR1E agonist: 0.3; 5-HT1A blocker: 13.6; HTR1E antagonist: 1.8

How did Cc1ccc(Nc2cc(C)nn2-c2nc(C)cc(=O)[nH]2)cc1 do in these assays?
HTR1A agonist: -8.1; S1P3 ag: -1.7; HTR1E agonist: 0.2; 5-HT1A blocker: 61.0*; HTR1E antagonist: 74.3*

How did CCOc1ccc(C2=Nn3c(nnc3-c3ccccc3OC)SC2)cc1 do in these assays?
HTR1A agonist: 0.6; S1P3 ag: -6.5; HTR1E agonist: -0.6; HTR1E antagonist: 75.4*

How did O=S(=O)(c1cnc[nH]1)N1CCc2ccccc21 do in these assays?
HTR1A agonist: 0.6; S1P3 ag: -1.0; HTR1E agonist: -0.9; 5-HT1A blocker: 6.5; HTR1E antagonist: -0.5

What do the screens show for `CN(C)CCCN1C(=O)C(=O)/C(=C(/O)c2ccc3c(c2)OCCO3)C1c1ccccn1` (stereo not given)?
HTR1A agonist: 80.7*; S1P3 ag: -1.2; HTR1E agonist: -0.3; 5-HT1A blocker: -1.4; HTR1E antagonist: 1.5

What do the screens show for `CC(=O)N(C)c1ccc(NS(=O)(=O)Cc2ccccc2)cc1`?
HTR1A agonist: 68.9*; S1P3 ag: -1.1; HTR1E agonist: -0.5; 5-HT1A blocker: -6.8; HTR1E antagonist: 1.4

How did Brc1ccccc1-c1nnc(CSc2nncn2-c2ccccc2)o1 do in these assays?
HTR1A agonist: 171.1*; S1P3 ag: 0.2; HTR1E agonist: -0.3; 5-HT1A blocker: -13.9; HTR1E antagonist: -5.0

How did O=C(Nc1ncnc2c1CCC2)C12CC3CC(CC(C3)C1)C2 do in these assays?
HTR1A agonist: 40.0*; S1P3 ag: -1.0; HTR1E agonist: 0.2; 5-HT1A blocker: 2.5; HTR1E antagonist: 16.3

What do the screens show for `O=C(c1cccc(Cl)c1)N1CCN(Cc2ccccc2F)CC1`?
HTR1A agonist: -0.6; S1P3 ag: -0.7; HTR1E agonist: 0.2; 5-HT1A blocker: -1.0; HTR1E antagonist: 0.7

What do the screens show for `COc1ccccc1N1CCN(C(c2ccc(C)cc2)c2nnnn2C(C)C)CC1` (stereo not given)?
HTR1A agonist: -2.9; S1P3 ag: -0.6; HTR1E agonist: -0.1; 5-HT1A blocker: 31.4; HTR1E antagonist: -1.1

What do the screens show for `Cc1ccc(Nc2nc(C)c(CCC(C)C)c(=O)[nH]2)cc1`?
HTR1A agonist: -3.7; S1P3 ag: -0.9; HTR1E agonist: 1.3; 5-HT1A blocker: -9.1; HTR1E antagonist: -2.5

What do the screens show for `CCC(c1nnnn1Cc1ccc(F)cc1)N1CCN(C2CCCCC2)CC1` (stereo not given)?
HTR1A agonist: -2.4; S1P3 ag: -1.0; HTR1E agonist: 1.1; 5-HT1A blocker: 46.8*; HTR1E antagonist: -2.3

How did Cc1[nH]c2ccc(Br)cc2c(=O)c1CN1CCCCC1 do in these assays?
HTR1A agonist: 104.3*; S1P3 ag: -0.5; HTR1E agonist: -1.8; 5-HT1A blocker: 7.2; HTR1E antagonist: 9.3

Assay outcomes from PubChem BioAssay.
